Test results from ChEMBL document CHEMBL1148007, “Synthesis of new S-derivatives of clubbed triazolyl thiazole as anti-Mycobacterium tuberculosis agents” (Bioorg Med Chem, 2007).

Test system: Mycobacterium tuberculosis
Assay: Antitubercular activity against Mycobacterium tuberculosis H37Rv by MABA assay
Assay type: functional
Conditions: not given
Procedure, shortened: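 Actives re-tested at lower concentrations against H37Rv (ATCC 27294) in BACTEC 12B medium by Microplate Alamar Blue Assay. MIC taken as lowest concentration giving […] fluorescence reduction versus controls; rifampin reference.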

Row | SMILES | MIC
1 | O=C(O)CCNc1nc(Cc2nnc(S)n2NC(=O)c2cccc([N+](=O)[O-])c2)cs1 | 6.25 µM
2 | CC(=O)Nc1nc(Cc2nnc(SCC(=O)N/N=C/c3ccccc3)n2NC(=O)c2ccc(Cl)cc2)cs1 | 3.13 µM
3 | NNC(=O)CSc1nnc(Cc2csc(NC(=O)CCl)n2)n1NC(=O)c1cccc([N+](=O)[O-])c1 | 6.25 µM
4 | CC(=O)Nc1nc(Cc2nnc(SCC(=O)NN)n2NC(=O)c2cccc([N+](=O)[O-])c2)cs1 | 6.25 µM
5 | CC(=O)Nc1nc(Cc2nnc(SCC(=O)N/N=C/c3ccccc3)n2NC(=O)c2cccc([N+](=O)[O-])c2)cs1 | 0.78 µM
6 | O=C(O)CCNc1nc(Cc2nnc(SCC(=O)N/N=C/c3ccccc3)n2NC(=O)c2cccc([N+](=O)[O-])c2)cs1 | 1.56 µM
7 | N#CCSc1nnc(Cc2csc(NC(=O)c3ccccc3)n2)n1NC(=O)c1cccc([N+](=O)[O-])c1 | < 6.25 µg/mL
8 | O=C(Nc1nc(Cc2nnc(S)n2NC(=O)c2ccc(Cl)cc2)cs1)c1ccccc1 | 6.25 µM
9 | N#CCSc1nnc(Cc2csc(NC(=O)CCl)n2)n1NC(=O)c1ccc(Cl)cc1 | 3.13 µM

Test system: Mycobacterium tuberculosis
Assay: Antitubercular activity against Mycobacterium tuberculosis H37Rv at 6.25 ug/mL by MABA assay
Assay type: functional
Conditions: read-out: GI
Procedure, shortened: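 Primary screen against M. tuberculosis H37Rv (ATCC 27294) in BACTEC 12B medium by broth microdilution Microplate Alamar Blue Assay; fluorescent compounds run instead in BACTEC 460 radiometric system. Compounds above 95% inhibition counted active.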

Row | SMILES | inhibition of growth at 6.25 µg/mL [%]
10 | O=C(O)CCNc1nc(Cc2nnc(S)n2NC(=O)c2cccc([N+](=O)[O-])c2)cs1 | 96
11 | CC(=O)Nc1nc(Cc2nnc(SCC(=O)N/N=C/c3ccccc3)n2NC(=O)c2ccc(Cl)cc2)cs1 | 96
12 | NNC(=O)CSc1nnc(Cc2csc(NC(=O)CCl)n2)n1NC(=O)c1cccc([N+](=O)[O-])c1 | 96
13 | CC(=O)Nc1nc(Cc2nnc(SCC(=O)NN)n2NC(=O)c2cccc([N+](=O)[O-])c2)cs1 | 100
14 | CC(=O)Nc1nc(Cc2nnc(SCC(=O)N/N=C/c3ccccc3)n2NC(=O)c2cccc([N+](=O)[O-])c2)cs1 | 100
15 | O=C(O)CCNc1nc(Cc2nnc(SCC(=O)N/N=C/c3ccccc3)n2NC(=O)c2cccc([N+](=O)[O-])c2)cs1 | 96
16 | N#CCSc1nnc(Cc2csc(NC(=O)c3ccccc3)n2)n1NC(=O)c1cccc([N+](=O)[O-])c1 | 96
17 | O=C(Nc1nc(Cc2nnc(S)n2NC(=O)c2ccc(Cl)cc2)cs1)c1ccccc1 | 96
18 | N#CCSc1nnc(Cc2csc(NC(=O)CCl)n2)n1NC(=O)c1ccc(Cl)cc1 | 96

Test system: Staphylococcus aureus
Assay: Antibacterial activity against Staphylococcus aureus at 50 to 100 uM after 24 hrs by well diffusion method
Assay type: functional
Conditions: not given
Procedure, shortened: (§1)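 Nutrient agar plates with 10 mm wells cut by cork borer; 24-h subcultured bacteria swabbed on. Compounds dissolved in chloroform, 50 to 100 μM added to wells, gentamycin as standard. Incubated 24 h at 24–28 °C; inhibition zone diameter measured and converted to percent inhibition.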

Row | SMILES | inhibition zone [mm]
19 | O=C(O)CCNc1nc(Cc2nnc(S)n2NC(=O)c2cccc([N+](=O)[O-])c2)cs1 | 28
20 | CC(=O)Nc1nc(Cc2nnc(SCC(=O)N/N=C/c3ccccc3)n2NC(=O)c2ccc(Cl)cc2)cs1 | 25
21 | NNC(=O)CSc1nnc(Cc2csc(NC(=O)CCl)n2)n1NC(=O)c1cccc([N+](=O)[O-])c1 | 29
22 | CC(=O)Nc1nc(Cc2nnc(SCC(=O)NN)n2NC(=O)c2cccc([N+](=O)[O-])c2)cs1 | 19
23 | CC(=O)Nc1nc(Cc2nnc(SCC(=O)N/N=C/c3ccccc3)n2NC(=O)c2cccc([N+](=O)[O-])c2)cs1 | 30
24 | O=C(O)CCNc1nc(Cc2nnc(SCC(=O)N/N=C/c3ccccc3)n2NC(=O)c2cccc([N+](=O)[O-])c2)cs1 | 30
25 | N#CCSc1nnc(Cc2csc(NC(=O)c3ccccc3)n2)n1NC(=O)c1cccc([N+](=O)[O-])c1 | 28
26 | O=C(Nc1nc(Cc2nnc(S)n2NC(=O)c2ccc(Cl)cc2)cs1)c1ccccc1 | 16
27 | N#CCSc1nnc(Cc2csc(NC(=O)CCl)n2)n1NC(=O)c1ccc(Cl)cc1 | 24

Test system: Escherichia coli
Assay: Antibacterial activity against Escherichia coli at 50 to 100 uM after 24 hrs by well diffusion method
Assay type: functional
Conditions: not given
Procedure, shortened: as §1

Row | SMILES | inhibition zone [mm]
28 | O=C(O)CCNc1nc(Cc2nnc(S)n2NC(=O)c2cccc([N+](=O)[O-])c2)cs1 | 18
29 | CC(=O)Nc1nc(Cc2nnc(SCC(=O)N/N=C/c3ccccc3)n2NC(=O)c2ccc(Cl)cc2)cs1 | 20
30 | NNC(=O)CSc1nnc(Cc2csc(NC(=O)CCl)n2)n1NC(=O)c1cccc([N+](=O)[O-])c1 | 19
31 | CC(=O)Nc1nc(Cc2nnc(SCC(=O)NN)n2NC(=O)c2cccc([N+](=O)[O-])c2)cs1 | 22
32 | CC(=O)Nc1nc(Cc2nnc(SCC(=O)N/N=C/c3ccccc3)n2NC(=O)c2cccc([N+](=O)[O-])c2)cs1 | 24
33 | O=C(O)CCNc1nc(Cc2nnc(SCC(=O)N/N=C/c3ccccc3)n2NC(=O)c2cccc([N+](=O)[O-])c2)cs1 | 26
34 | N#CCSc1nnc(Cc2csc(NC(=O)c3ccccc3)n2)n1NC(=O)c1cccc([N+](=O)[O-])c1 | 22
35 | O=C(Nc1nc(Cc2nnc(S)n2NC(=O)c2ccc(Cl)cc2)cs1)c1ccccc1 | 10
36 | N#CCSc1nnc(Cc2csc(NC(=O)CCl)n2)n1NC(=O)c1ccc(Cl)cc1 | 26

Test system: Pseudomonas aeruginosa
Assay: Antibacterial activity against Pseudomonas aeruginosa at 50 to 100 uM after 24 hrs by well diffusion method
Assay type: functional
Conditions: not given
Procedure, shortened: as §1

Row | SMILES | inhibition zone [mm]
37 | O=C(O)CCNc1nc(Cc2nnc(S)n2NC(=O)c2cccc([N+](=O)[O-])c2)cs1 | 25
38 | CC(=O)Nc1nc(Cc2nnc(SCC(=O)N/N=C/c3ccccc3)n2NC(=O)c2ccc(Cl)cc2)cs1 | 20
39 | NNC(=O)CSc1nnc(Cc2csc(NC(=O)CCl)n2)n1NC(=O)c1cccc([N+](=O)[O-])c1 | 20
40 | CC(=O)Nc1nc(Cc2nnc(SCC(=O)NN)n2NC(=O)c2cccc([N+](=O)[O-])c2)cs1 | 23
41 | CC(=O)Nc1nc(Cc2nnc(SCC(=O)N/N=C/c3ccccc3)n2NC(=O)c2cccc([N+](=O)[O-])c2)cs1 | 31
42 | O=C(O)CCNc1nc(Cc2nnc(SCC(=O)N/N=C/c3ccccc3)n2NC(=O)c2cccc([N+](=O)[O-])c2)cs1 | 32
43 | N#CCSc1nnc(Cc2csc(NC(=O)c3ccccc3)n2)n1NC(=O)c1cccc([N+](=O)[O-])c1 | 24
44 | O=C(Nc1nc(Cc2nnc(S)n2NC(=O)c2ccc(Cl)cc2)cs1)c1ccccc1 | 10
45 | N#CCSc1nnc(Cc2csc(NC(=O)CCl)n2)n1NC(=O)c1ccc(Cl)cc1 | 28

Test system: Salmonella typhi
Assay: Antibacterial activity against Salmonella typhi at 50 to 100 uM after 24 hrs by well diffusion method
Assay type: functional, Salmonella enterica subsp. enterica serovar Typhi
Design: unit not given here
Conditions: not given
Procedure, shortened: as §1

Row | SMILES | Inhibition
46 | O=C(O)CCNc1nc(Cc2nnc(S)n2NC(=O)c2cccc([N+](=O)[O-])c2)cs1 | 19
47 | CC(=O)Nc1nc(Cc2nnc(SCC(=O)N/N=C/c3ccccc3)n2NC(=O)c2ccc(Cl)cc2)cs1 | 20
48 | NNC(=O)CSc1nnc(Cc2csc(NC(=O)CCl)n2)n1NC(=O)c1cccc([N+](=O)[O-])c1 | 18
49 | CC(=O)Nc1nc(Cc2nnc(SCC(=O)NN)n2NC(=O)c2cccc([N+](=O)[O-])c2)cs1 | 17
50 | CC(=O)Nc1nc(Cc2nnc(SCC(=O)N/N=C/c3ccccc3)n2NC(=O)c2cccc([N+](=O)[O-])c2)cs1 | 26
51 | O=C(O)CCNc1nc(Cc2nnc(SCC(=O)N/N=C/c3ccccc3)n2NC(=O)c2cccc([N+](=O)[O-])c2)cs1 | 27
52 | N#CCSc1nnc(Cc2csc(NC(=O)c3ccccc3)n2)n1NC(=O)c1cccc([N+](=O)[O-])c1 | 17
53 | O=C(Nc1nc(Cc2nnc(S)n2NC(=O)c2ccc(Cl)cc2)cs1)c1ccccc1 | 18
54 | N#CCSc1nnc(Cc2csc(NC(=O)CCl)n2)n1NC(=O)c1ccc(Cl)cc1 | 16

Test system: not listed separately
Assay: Cytotoxicity against Vero-C1008 cells at 6.25 to 50 ug/mL by neutral red uptake assay
Assay type: cell-based
Conditions: chlorocebus sabaeus
Procedure, shortened: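 Vero-C-1008 cells exposed to 6.25 to 50 μg/mL compound; viability read by neutral red uptake.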

Row | SMILES | Activity
55 | O=C(O)CCNc1nc(Cc2nnc(S)n2NC(=O)c2cccc([N+](=O)[O-])c2)cs1 | Non-toxic
56 | CC(=O)Nc1nc(Cc2nnc(SCC(=O)N/N=C/c3ccccc3)n2NC(=O)c2ccc(Cl)cc2)cs1 | Non-toxic
57 | NNC(=O)CSc1nnc(Cc2csc(NC(=O)CCl)n2)n1NC(=O)c1cccc([N+](=O)[O-])c1 | Non-toxic
58 | CC(=O)Nc1nc(Cc2nnc(SCC(=O)NN)n2NC(=O)c2cccc([N+](=O)[O-])c2)cs1 | Non-toxic
59 | CC(=O)Nc1nc(Cc2nnc(SCC(=O)N/N=C/c3ccccc3)n2NC(=O)c2cccc([N+](=O)[O-])c2)cs1 | Non-toxic
60 | O=C(O)CCNc1nc(Cc2nnc(SCC(=O)N/N=C/c3ccccc3)n2NC(=O)c2cccc([N+](=O)[O-])c2)cs1 | Non-toxic
61 | N#CCSc1nnc(Cc2csc(NC(=O)c3ccccc3)n2)n1NC(=O)c1cccc([N+](=O)[O-])c1 | Non-toxic
62 | O=C(Nc1nc(Cc2nnc(S)n2NC(=O)c2ccc(Cl)cc2)cs1)c1ccccc1 | Non-toxic
63 | N#CCSc1nnc(Cc2csc(NC(=O)CCl)n2)n1NC(=O)c1ccc(Cl)cc1 | Non-toxic
